The source made the active and inactive calls. The rule behind the calls is not given here.
Legend:
Mu-type opioid receptor [1] = target: T1, Mu-type opioid receptor (Homo sapiens, UniProt P35372); test: biochemical; type: cell-based, CHO
Homo sapiens [2] = species: Homo sapiens; test: Selectivity index, ratio of inhibition of human delta opioid receptor to inhibition of human kappa opioid receptor
[3] = target: T2, Kappa-type opioid receptor (Homo sapiens, UniProt P41145); test: biochemical; type: cell-based, CHO
T2 sequence (P41145 whole entry): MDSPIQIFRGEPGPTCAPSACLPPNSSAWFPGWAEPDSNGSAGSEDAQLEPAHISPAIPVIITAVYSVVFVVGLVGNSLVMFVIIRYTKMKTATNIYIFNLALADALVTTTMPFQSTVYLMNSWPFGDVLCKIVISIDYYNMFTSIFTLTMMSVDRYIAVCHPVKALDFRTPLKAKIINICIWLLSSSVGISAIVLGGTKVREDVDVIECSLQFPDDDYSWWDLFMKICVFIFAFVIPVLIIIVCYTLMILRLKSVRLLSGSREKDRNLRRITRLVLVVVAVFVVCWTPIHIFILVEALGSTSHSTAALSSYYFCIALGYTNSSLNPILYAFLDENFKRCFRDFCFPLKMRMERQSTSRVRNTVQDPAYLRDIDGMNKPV

Homo sapiens [4] = species: Homo sapiens; test: Selectivity index, ratio of inhibition of human kappa opioid receptor to inhibition of human mu opioid receptor
[5] = target: Delta-type opioid receptor (Homo sapiens, UniProt P41143); test: Displacement of [3H]-naltrindole from human delta opioid receptor expressed in CHO cells after 3 hrs by scintillation counting; type: cell-based
Delta-type opioid receptor, sequence (P41143 whole entry): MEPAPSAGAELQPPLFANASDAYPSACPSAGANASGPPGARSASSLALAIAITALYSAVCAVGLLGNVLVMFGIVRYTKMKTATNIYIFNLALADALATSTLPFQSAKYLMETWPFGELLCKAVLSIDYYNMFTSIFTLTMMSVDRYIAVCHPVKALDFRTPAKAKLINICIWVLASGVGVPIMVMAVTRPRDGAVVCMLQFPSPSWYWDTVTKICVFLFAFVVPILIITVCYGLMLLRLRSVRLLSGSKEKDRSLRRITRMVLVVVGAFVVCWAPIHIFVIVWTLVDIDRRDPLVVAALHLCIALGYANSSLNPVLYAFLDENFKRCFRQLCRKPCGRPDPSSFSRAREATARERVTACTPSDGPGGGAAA
How it was run: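 CHO membranes expressing human KOR or DOR incubated with radioligand and 12 compound concentrations in 1 mL 50 mM Tris-HCl, pH 7.5, at 25 °C. […] Nonspecific binding with 10 μM naloxone. Three experiments in triplicate.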

Mu-type opioid receptor [6] = target: T1, Mu-type opioid receptor; test: Antagonist activity at human mu opioid receptor expressed in CHO cells assessed as inhibition of DAMGO-induced […]GTPgammaS binding after 60 mins by scintillation counting; type: functional, cell-based
[7] = target: T2, Kappa-type opioid receptor; test: Antagonist activity at human kappa opioid receptor expressed in CHO cells assessed as inhibition of U50488-induced […]GTPgammaS binding after 60 mins by scintillation counting; type: functional, cell-based
How it was run: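 κ antagonism: hKOR-CHO membranes incubated with compound plus 100 nM U50,488.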

Mu-type opioid receptor [8] = target: T1, Mu-type opioid receptor; test: Agonist activity at human mu opioid receptor expressed in CHO cells assessed as stimulation of […]GTPgammaS binding after 60 mins by scintillation counting relative to control; type: functional, cell-based
Mu-type opioid receptor [9] = target: T1, Mu-type opioid receptor; test: Agonist activity at human mu opioid receptor expressed in CHO cells assessed as stimulation of […]GTPgammaS binding after 60 mins by scintillation counting; type: functional, cell-based
Mu-type opioid receptor [10] = target: T1, Mu-type opioid receptor; test: Antagonist activity at human mu opioid receptor expressed in CHO cells assessed as inhibition of DAMGO-induced […]GTPgammaS binding after 60 mins by scintillation counting relative to control; type: functional, cell-based
[11] = target: T2, Kappa-type opioid receptor; test: Agonist activity at human kappa opioid receptor expressed in CHO cells assessed as stimulation of […]GTPgammaS binding after 60 mins by scintillation counting; type: functional, cell-based
[12] = target: T2, Kappa-type opioid receptor; test: Agonist activity at human kappa opioid receptor expressed in CHO cells assessed as stimulation of […]GTPgammaS binding after 60 mins by scintillation counting relative to control; type: functional, cell-based
How it was run: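 Membranes from CHO cells stably expressing human KOR (15 μg protein per tube) or MOR (7.5 μg protein per tube). Nonspecific binding with 10 μM GTPγS. Filtration, then scintillation counting. Triplicate, at least three experiments.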

Homo sapiens [13] = species: Homo sapiens; test: Selectivity index, ratio of inhibition of human delta opioid receptor to inhibition of human mu opioid receptor

T1 sequence (P35372 whole entry): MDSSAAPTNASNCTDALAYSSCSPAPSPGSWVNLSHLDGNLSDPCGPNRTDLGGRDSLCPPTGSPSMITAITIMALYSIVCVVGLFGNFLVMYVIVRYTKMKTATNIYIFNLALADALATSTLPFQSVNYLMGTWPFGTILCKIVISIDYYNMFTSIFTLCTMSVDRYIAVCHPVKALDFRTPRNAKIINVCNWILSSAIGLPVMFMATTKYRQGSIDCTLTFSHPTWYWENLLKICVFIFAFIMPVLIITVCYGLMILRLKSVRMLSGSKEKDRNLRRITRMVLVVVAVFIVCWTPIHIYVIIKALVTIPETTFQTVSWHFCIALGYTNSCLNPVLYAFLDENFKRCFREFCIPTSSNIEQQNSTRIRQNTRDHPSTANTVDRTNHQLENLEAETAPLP

Compound	Ki (Mu-type opioid receptor [1])	Selectivity ratio (Homo sapiens [2])	Ki [3]	Selectivity ratio (Homo sapiens [4])	Ki [5]	IC50 (Mu-type opioid receptor [6]; read-out: IC50)	Activity [7]	Emax (Mu-type opioid receptor [8])	EC50 (Mu-type opioid receptor [9])	Imax (Mu-type opioid receptor [10])	EC50 [11]	Emax [12]	Selectivity ratio (Homo sapiens [13])	IC50 (Mu-type opioid receptor [6]; cho)
CN(Cc1ccc(Cl)cc1)c1ccc2c(c1)[C@@]13CCCC[C@H]1[C@@H](C2)N(CC1CCC1)CC3	26 nM	28	27 nM	28	730 nM	–	–	–	–	–	–	–	–	–
c1cc2c(cc1CNc1ccc3c(c1)[C@@]14CCCC[C@H]1[C@@H](C3)N(CC1CCC1)CC4)OCO2	0.34 nM	–	1.1 nM	160	53 nM	94 nM	inactive	39%	3.6 nM	60%	27 nM	130%	3	–
COc1cccc(CN(C)c2ccc3c(c2)[C@@]24CCCC[C@H]2[C@@H](C3)N(CC2CCC2)CC4)c1	13 nM	–	25 nM	27	350 nM	–	–	–	–	–	–	–	2	–
C[C@@H](NC(=O)[C@@H](N)Cc1ccc(O)cc1)C(=O)NCC(=O)N(C)[C@@H](Cc1ccccc1)C(=O)NCCO	–	–	–	–	–	–	–	–	–	inactive	–	–	–	–
CN(Cc1ccc(O)cc1)c1ccc2c(c1)[C@@]13CCCC[C@H]1[C@@H](C2)N(CC1CCC1)CC3	3.2 nM	170	4.1 nM	170	530 nM	–	–	–	–	–	–	–	–	–
COc1ccc(CNc2ccc3c(c2)[C@@]24CCCC[C@H]2[C@@H](C3)N(CC2CCC2)CC4)cc1	0.86 nM	–	4.5 nM	300	260 nM	150 nM	inactive	34%	7.8 nM	55%	50 nM	120%	5	–
Oc1cccc(CNc2ccc3c(c2)[C@@]24CCCC[C@H]2[C@@H](C3)N(CC2CCC2)CC4)c1	0.32 nM	–	1.9 nM	720	230 nM	4.8 nM	–	30%	–	74%	–	–	6	–
c1cc2c(cc1CNc1ccc3c(c1)[C@@]14CCCC[C@H]1[C@@H](C3)N(CC1CC1)CC4)OCO2	0.17 nM	–	0.53 nM	120	20 nM	0.21 nM	inactive	18%	–	72%	0.077 nM	120%	3	–
COc1ccc(CNc2ccc3c(c2)[C@@]24CCCC[C@H]2[C@@H](C3)N(CC2CC2)CC4)cc1	–	–	–	65	–	10 nM	inactive	30%	6.8 nM	67%	5.3 nM	130%	2	–
COc1cccc(CNc2ccc3c(c2)[C@@]24CCCC[C@H]2[C@@H](C3)N(CC2CC2)CC4)c1	0.51 nM	–	1.5 nM	220	110 nM	2 nM	inactive	23%	–	77%	0.43 nM	130%	3	–
COc1cccc(CNc2ccc3c(c2)[C@@]24CCCC[C@H]2[C@@H](C3)N(CC2CCC2)CC4)c1	0.69 nM	–	3.5 nM	220	150 nM	80 nM	inactive	39%	3.8 nM	66%	39 nM	120%	5	–
Oc1ccc(CNc2ccc3c(c2)[C@@]24CCCC[C@H]2[C@@H](C3)N(CC2CC2)CC4)cc1	0.28 nM	44	0.27 nM	44	13 nM	7.6 nM	inactive	19%	–	80%	1.8 nM	100%	–	–
CN(Cc1cccc(O)c1)c1ccc2c(c1)[C@@]13CCCC[C@H]1[C@@H](C2)N(CC1CCC1)CC3	17 nM	10	23 nM	10	170 nM	–	–	–	–	–	–	–	–	–
Clc1ccc(CNc2ccc3c(c2)[C@@]24CCCC[C@H]2[C@@H](C3)N(CC2CCC2)CC4)cc1	1.7 nM	–	4.5 nM	59	100 nM	–	–	–	–	–	–	–	3	–
Oc1cccc(CNc2ccc3c(c2)[C@@]24CCCC[C@H]2[C@@H](C3)N(CC2CC2)CC4)c1	0.16 nM	–	0.36 nM	260	41 nM	3.5 nM	inactive	27%	–	79%	3.9 nM	98%	2	–
COc1ccccc1CN(C)c1ccc2c(c1)[C@@]13CCCC[C@H]1[C@@H](C2)N(CC1CCC1)CC3	14 nM	14	19 nM	14	190 nM	–	–	–	–	–	–	–	–	–
COc1ccccc1CNc1ccc2c(c1)[C@@]13CCCC[C@H]1[C@@H](C2)N(CC1CC1)CC3	1.2 nM	130	1.3 nM	130	160 nM	–	–	–	–	–	–	–	–	–
COc1ccccc1CNc1ccc2c(c1)[C@@]13CCCC[C@H]1[C@@H](C2)N(CC1CCC1)CC3	2.7 nM	28	2.2 nM	28	61 nM	–	–	–	–	–	–	–	–	–
CN1CC[C@]23CCCC[C@H]2[C@H]1Cc1ccc(NCc2cccc(O)c2)cc13	0.42 nM	–	10 nM	–	720 nM	–	inactive	–	6.5 nM	–	230 nM	140%	–	Not Active
c1ccc(CNc2ccc3c(c2)[C@@]24CCCC[C@H]2[C@@H](C3)N(CC2CCC2)CC4)cc1	–	–	–	76	–	–	–	–	–	–	–	–	2	–
c1ccc(CNc2ccc3c(c2)[C@@]24CCCC[C@H]2[C@@H](C3)N(CC2CC2)CC4)cc1	–	112	–	112	–	–	–	–	–	–	–	–	–	–
COc1ccc(CN(C)c2ccc3c(c2)[C@@]24CCCC[C@H]2[C@@H](C3)N(CC2CCC2)CC4)cc1	9.5 nM	34	8.5 nM	34	290 nM	–	–	–	–	–	–	–	–	–

Reference: ChEMBL document CHEMBL2046406 (J Med Chem, 2012)
